Published values pooled from the literature.
Lines come from different studies, so protocols differ.
Organism: Pichia kudriavzevii
Read-out: microbial growth

| SMILES | method | strain | time | MIC |
| --- | --- | --- | --- | --- |
| OC(Cn1cncn1)(Cn1cncn1)c1ccc(F)cc1F | broth dilution | ATCC6258 | – | 32 µg/mL |
| CCCCCOc1c(OC)cc(NC(C)CCCNC(=O)C(N)Cc2cc3ccccc3[nH]2)c2nc(C(C)(C)C)ccc12 (stereo not drawn) | – | ATCC6258 | – | 10 µg/mL |
| OC(CNCCN1CCOCC1)(Cn1cncn1)c1ccc(F)cc1F (stereo not drawn) | broth dilution | ATCC6258 | 48 h | > 31.3 µg/mL |
| C[C@@H]1[C@H](O)[C@@H](C)/C=C/C=C/C=C/C=C/C=C/C=C/C=C/[C@H](O[C@@H]2O[C@H](C)[C@@H](O)[C@H](N)[C@@H]2O)C[C@@H]2O[C@](O)(C[C@@H](O)C[C@@H](O)[C@H](O)CC[C@@H](O)C[C@@H](O)CC(=O)O[C@H]1C)C[C@H](O)[C@H]2C(=O)O | – | – | – | 0.5 µM |
| CCCCCCCCCCN1CCNCC1 | broth dilution | ATCC6258 | 48 h | 7.8 µg/mL |
| C=C(C)[C@@H]1CC[C@]2(C)CC[C@]3(C)[C@H](CC[C@@H]4[C@@]5(C)CCC(=O)C(C)(C)[C@@H]5CC[C@]43C)[C@@H]12 | broth dilution | ATCC6258 | 48 h | 500 µg/mL |
| C[C@@H]1[C@H](O)[C@@H](C)/C=C/C=C/C=C/C=C/C=C/C=C/C=C/[C@H](O[C@@H]2O[C@H](C)[C@@H](O)[C@H](N)[C@@H]2O)C[C@@H]2O[C@](O)(C[C@@H](O)C[C@@H](O)[C@H](O)CC[C@@H](O)C[C@@H](O)CC(=O)O[C@H]1C)C[C@H](O)[C@H]2C(=O)O | – | ATCC6258 | – | 1.35 µM |
| C=C(C)[C@@H]1CC[C@]2(C)CC[C@]3(C)[C@H](CC[C@@H]4[C@@]5(C)CC[C@H](O)C(C)(C)[C@@H]5CC[C@]43C)[C@@H]12 | broth dilution | ATCC6258 | 48 h | 250 µg/mL |
| CCCCCCCCCCCCCCN1CCNCC1 | broth dilution | ATCC6258 | 48 h | 0.975 µg/mL |
| CCCCCOc1c(OC)cc(NC(C)CCCNC(=O)C(N)CC(C)C)c2nc(C(C)(C)C)ccc12 (stereo not drawn) | – | ATCC6258 | – | 10 µg/mL |
| CCCCCCCCN1CCNCC1 | broth dilution | ATCC6258 | 48 h | > 31.3 µg/mL |
| CCCCCOc1c(OC)cc(NC(C)CCCNC(=O)C(N)Cc2ccccc2)c2nc(C(C)(C)C)ccc12 (stereo not drawn) | – | ATCC6258 | – | 10 µg/mL |
